Measured values published in ChEMBL document CHEMBL3425405, “Discovery of Small Molecules for Up-Regulating the Translation of Antiamyloidogenic Secretase, a Disintegrin and Metalloproteinase 10 (ADAM10), by Binding to the G-Quadruplex-Forming Sequence in the 5' Untranslated Region (UTR) of Its mRNA” (J Med Chem, 2015).
Active and inactive are the calls of the source. The calls are words filed in the database; no cut-off is given here.

Legend:
Assay type in all cases: cell-based
HeLa [1] = experiment: Toxicity against human HeLa cells assessed as effect on cell morphology at 0.5 to 2.5 uM after 24 hrs
Procedure, shortened: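 HeLa cells inspected for cell number and morphology before the luciferase read-out, after reporter-plasmid transfection and 24 h exposure to 0, 0.5, 1 or 2.5 μM compound.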

HeLa [2] = experiment: Binding affinity to VEGF RNA QGRS (unknown origin) transfected in human HeLa cells assessed as increase in ADAM10 translation efficiency at 2.5 uM after 24 hrs by Renilla/firefly dual luciferase reporter assay
Procedure, shortened: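 HeLa cells carrying luciferase reporter plasmids with the N-Ras, Bcl-2 or VEGF 5′-UTR quadruplex (or its mutant) treated with compound up to 2.5 μM for 24 h. Renilla/firefly luciferase activity then measured.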

HeLa [3] = experiment: Binding affinity to ADAM10 5'-UTR mutant RNA QGRS (unknown origin) transfected in human HeLa cells assessed as increase in ADAM10 translation efficiency at 0.5 uM after 24 hrs by Renilla/firefly dual luciferase reporter assay
Procedure, shortened: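 HeLa cells transfected with 0.8 μg 5′UTR-Wt or 5′UTR-Mut dual-luciferase plasmid. After 12 h, incubated 24 h with 0, 0.5, 1 or 2.5 μM compound. Renilla luciferase normalized to firefly and expressed relative to the ligand-free control; mean ± SD of three independent experiments, each in triplicate.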

HeLa [4] = experiment: Binding affinity to ADAM10 A10-mutant RNA QGRS (unknown origin) transfected in human HeLa cells assessed as increase in ADAM10 translation efficiency at 0.5 to 2.5 uM after 24 hrs by Renilla/firefly dual luciferase reporter assay
Procedure, shortened: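 HeLa cells transfected with 0.8 μg A10-Wt, A10-Mut or A10-Del plasmid (G-quadruplex motif upstream of Renilla in psiCHECK-2). Screening: 24 h at a single 2 μM concentration. Follow-up: plasmid for 12 h, then 0, 0.5, 1 or 2.5 μM for 24 h. Renilla normalized to firefly, relative to untreated control; mean ± SD of three independent measurements.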

`CCn1c2ccccc2c2cc(/C=C/c3cc(N4CCN(C)CC4)c4ccccc4[n+]3C)ccc21.[I-]` was tested, and the Activity (HeLa [1]) was “Non-toxic”, the Activity (HeLa [2]) was “inactive” and the Activity (HeLa [3]) was “inactive”. For the same compound, the Activity (HeLa [4]) was “inactive”.
